In ChEMBL document CHEMBL2176936, “Identification of a 4-(hydroxymethyl)diarylhydantoin as a selective androgen receptor modulator” (J Med Chem, 2012):

Key:
[1] = system: Rattus norvegicus; assay: Androgenic activity in ORX rat model assessed as weight of ventral prostate at 30 mg/kg/day, po administered for 4 days; assay type: functional, Prostate gland
Summary of the method: (§1)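 Hershberger-type model in castrated immature male rats: left untreated one week after castration, then dosed four days (test compounds oral; testosterone propionate sc). Levator ani and ventral prostate weights normalised to body weight; activity % = (W/BW treated − W/BW ORX)/(W/BW sham − W/BW ORX) × 100. A50 = dose giving 50% activity on the tissue.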

[2] = Oral bioavailability in monkey; assay type: ADME, organism-based, Macaca mulatta; settings: rhesus monkey, in vivo
[3] = Oral bioavailability in rat at 10 mg/kg and 3 mg/kg, iv; assay type: ADME, organism-based; settings: in vivo
Summary of the method: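 Absolute oral bioavailability in rats: single oral dose 10 mg/kg in EtOH/PEG400/H₂O (1/79/20, v/v/v) compared with single iv dose 3 mg/kg in DMSO/PEG400/H₂O (1/65/34, v/v/v).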

[4] = system: Rattus norvegicus; assay: Androgenic activity in ORX rat model assessed as weight of ventral prostate at 10 mg/kg/day, po administered for 4 days; assay type: functional, Prostate gland; summary of the method: as §1
[5] = system: Rattus norvegicus; assay: Anabolic activity in ORX rat model assessed as weight of levator ani muscle at 30 mg/kg/day, po administered for 4 days; assay type: functional; summary of the method: as §1
[6] = system: Rattus norvegicus; assay: Anabolic activity in ORX rat model assessed as weight of levator ani muscle at 10 mg/kg/day, po administered for 4 days; assay type: functional; summary of the method: as §1
[7] = system: Rattus norvegicus; assay: […] activity in ORX rat model assessed as increase in prostate weight at 10 mg/kg/day, po administered for 3 months relative to sham-treated control; assay type: functional, Prostate gland
Summary of the method: (§2)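 Rats castrated at seven weeks of age, then given compound orally for three months in a prophylactic setting at 10 mg/kg/day. Levator ani and prostate weights normalised with sham-operated rats set to 100% and ORX rats set to 0%.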

[8] = Half life in Sprague-Dawley rat at 3 mg/kg, iv; assay type: ADME, organism-based; set-up: dose 3 mg/kg, route intravenous; settings: in vivo
Summary of the method: (§3)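 Male Sprague-Dawley rats, single dose: iv 3 mg/kg in DMSO/PEG200/H₂O (1/79/20, v/v/v), or oral 10 mg/kg in EtOH/PEG200/H₂O (1/79/20, v/v/v). Two groups of three rats; N = 2 rats for one arm. CL, T1/2, Vdss, AUC(0−∞) and F derived.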

[9] = AUC (0 to infinity) in Sprague-Dawley rat at 3 mg/kg, iv; assay type: ADME, organism-based; set-up: dose 3 mg/kg, route intravenous, time infinity; settings: plasma
[10] = Volume of distribution at steady state in Sprague-Dawley rat at 3 mg/kg, iv; assay type: ADME, organism-based; set-up: dose 3 mg/kg, route intravenous; settings: in vivo, read-out: Vdss; summary of the method: as §3
[11] = Clearance in Sprague-Dawley rat at 3 mg/kg, iv; assay type: ADME, organism-based; set-up: dose 3 mg/kg, route intravenous; settings: in vivo; summary of the method: as §3
[12] = system: Rattus norvegicus; assay: Anabolic activity in ORX rat model assessed as dose required for 50% activity on levator ani muscle po administered for 4 days; assay type: functional; summary of the method: as §1
[13] = AUC (0 to infinity) in Sprague-Dawley rat at 10 mg/kg, po; assay type: ADME, organism-based; set-up: time infinity, dose 10 mg/kg, route oral; settings: plasma
[14] = system: Rattus norvegicus; assay: […] activity in ORX rat model assessed as activity on ventral prostate at 30 mg/kg/day, po administered for 4 days; assay type: functional, Prostate gland; summary of the method: as §1
[15] = Oral bioavailability in Sprague-Dawley rat at 10 mg/kg; assay type: ADME, organism-based; settings: in vivo; summary of the method: as §3
[16] = Half life in Sprague-Dawley rat at 10 mg/kg, po; assay type: ADME, organism-based; set-up: dose 10 mg/kg, route oral; settings: in vivo; summary of the method: as §3
[17] = system: Rattus norvegicus; assay: Anabolic activity in ORX rat model assessed as increase in levator ani muscle weight at 10 mg/kg/day, po administered for 3 months relative to sham-treated control; assay type: functional; summary of the method: as §2
[18] = system: Rattus norvegicus; assay: Androgenic activity in ORX rat model assessed as weight of ventral prostate at 1 mg/kg/day, sc administered for 4 days; assay type: functional, Prostate gland; settings: route subcutaneous; summary of the method: as §1
[19] = system: Rattus norvegicus; assay: Anabolic activity in ORX rat model assessed as weight of levator ani muscle at 1 mg/kg/day, sc administered for 4 days; assay type: functional; settings: route subcutaneous; summary of the method: as §1
[20] = system: Rattus norvegicus; assay: Androgenic activity in ORX rat model assessed as dose required for 50% activity on ventral prostate po administered for 4 days; assay type: functional, Prostate gland; summary of the method: as §1

## CN1C(=O)N(c2ccc(C#N)c(C(F)(F)F)c2)C(=O)[C@@]1(C)c1ccc(O)cc1
[1]
  Activity: 26%
[2]
  bioavailability: < 9%
[3]
  bioavailability: < 9%
[4]
  Activity: 12%
[5]
  Activity: 77%

## CN1C(=O)N(c2ccc(C#N)c(C(F)(F)F)c2)C(=O)[C@]1(CO)c1ccccc1
[6]
  Activity: 101%

## CN1C(=O)N(c2ccc(C#N)c(C(F)(F)F)c2)C(=O)C1(C)c1ccc(O)cc1 (racemic)
[1]
  Activity: 16%
[3]
  bioavailability: 1.5%
[4]
  Activity: 8%
[6]
  Activity: 68%
[5]
  Activity: 89%

## CN1C(=O)N(c2ccc(Cl)c(Cl)c2)C(=O)C1(CO)c1ccccc1 (racemic)
[4]
  Activity: 23%
[6]
  Activity: 96%

## CCN1C(=O)N(c2ccc(C#N)c(C(F)(F)F)c2)C(=O)C1(CO)c1ccccc1 (racemic)
[3]
  bioavailability: 76%
[4]
  Activity: 59%
[6]
  Activity: 112%

## CC(C)N1C(=O)N(c2ccc(C#N)c(C(F)(F)F)c2)C(=O)C1(CO)c1ccccc1 (racemic)
[4]
  Activity: 60%
[6]
  Activity: 109%

## C#CCN1C(=O)N(c2ccc(C#N)c(C(F)(F)F)c2)C(=O)C1(CO)c1ccccc1 (racemic)
[4]
  Activity: 43%
[6]
  Activity: 96%

## CN1C(=O)N(c2ccc(C#N)c(C(F)(F)F)c2)C(=O)C1(C)c1ccc2[nH]ccc2c1 (racemic)
[3]
  bioavailability: 19%

## CN1C(=O)N(c2ccc(C#N)c(C(F)(F)F)c2)C(=O)C1(C)c1ccc2[nH]cnc2c1 (racemic)
[3]
  bioavailability: 100%

## CN1C(=O)N(c2ccc(C#N)c(C(F)(F)F)c2)C(=O)C1(CO)c1ccccc1 (racemic)
[1]
  Activity: 14%
[3]
  bioavailability: 63%
[4]
  Activity: 13%
[5]
  Activity: 96%

## COc1ccc(C2(CO)C(=O)N(c3ccc(C#N)c(C(F)(F)F)c3)C(=O)N2C)cc1 (racemic)
[1]
  Activity: 95%
[3]
  bioavailability: 25%
[5]
  Activity: 130%

## CN1C(=O)N(c2ccc(C#N)c(C(F)(F)F)c2)C(=O)C1(CO)c1ccc(O)cc1 (racemic)
[1]
  Activity: 55%
[3]
  bioavailability: 15%
[5]
  Activity: 82%

## CN1C(=O)N(c2ccc(C#N)c(C(F)(F)F)c2)C(=O)C1(CO)c1ccccc1Cl (racemic)
[4]
  Activity: 7%
[6]
  Activity: 26%

## CN1C(=O)N(c2ccc(C#N)c(C(F)(F)F)c2)C(=O)C1(CO)c1cccc(Cl)c1 (racemic)
[4]
  Activity: 16%
[6]
  Activity: 66%

## CN1C(=O)N(c2ccc(C#N)c(C(F)(F)F)c2)C(=O)C1(CO)c1ccc(Cl)cc1 (racemic)
[3]
  bioavailability: 99%
[4]
  Activity: 0%
[6]
  Activity: 35%

## CN1C(=O)N(c2ccc(C#N)c(C(F)(F)F)c2)C(=O)C1(CO)c1ccc(F)cc1 (racemic)
[3]
  bioavailability: 87%

## CN1C(=O)N(c2ccc(C#N)c(C(F)(F)F)c2)C(=O)C1(CO)c1cccc(C#N)c1 (racemic)
[4]
  Activity: 26%
[6]
  Activity: 84%

## CN1C(=O)N(c2ccc(C#N)c(C(F)(F)F)c2)C(=O)C1(CO)c1ccc(C#N)cc1 (racemic)
[4]
  Activity: 11%
[6]
  Activity: 12%

## Cc1cccc(C2(CO)C(=O)N(c3ccc(C#N)c(C(F)(F)F)c3)C(=O)N2C)c1 (racemic)
[4]
  Activity: 0%
[6]
  Activity: 24%

## CN1C(=O)N(c2ccc(C#N)c(C(F)(F)F)c2)C(=O)[C@@]1(CO)c1ccccc1 [GLPG0492]
[7]
  Activity: 25%
[8]
  half-life: 1.5 h
[1]
  Activity: 26%
[9]
  AUC(0-inf): 2360 ng·h/mL
[10]
  Vd: 2.5 L/kg
[11]
  clearance: 21.7 mL/min/kg
[12]
  Activity: 0.75 mg/kg/day
[13]
  AUC(0-inf): 4680 ng·h/mL
[14]
  %max: 30%
[3]
  bioavailability: 56%
[4]
  Activity: 24%
[15]
  bioavailability: 56%
[6]
  Activity: 101%
[5]
  Activity: 106%
[16]
  half-life: 2.2 h
[17]
  Activity: 117%

## CCC(=O)O[C@H]1CC[C@H]2[C@@H]3CCC4=CC(=O)CC[C@]4(C)[C@H]3CC[C@]12C [TESTOSTERONE PROPIONATE]
[18]
  Activity: 73%
[12]
  Activity: 0.3 mg/kg/day
[19]
  Activity: 99%
[20]
  Activity: 0.2 mg/kg/day
